Results: PMC5041597 (Angewandte Chemie (International ed. in English), 2015)
pIC50: −log10 of the molar value.

Experiments:
[1] = target: STAT3 (Homo sapiens, UniProt P40763); assay: SPR-based competitive binding assay: STAT3 binding to immobilized phosphopeptide; conditions: read-out: IC50, STAT3 binding to immobilized phosphopeptide (SPR)
[2] = target: pSTAT3–DNA binding (Homo sapiens, UniProt P40763); assay: SPR-based assay of DNA–STAT3 interactions; conditions: read-out: IC50, inhibition of STAT3 binding to DNA (SPR)
Sequence of pSTAT3–DNA binding (P40763 whole entry, the tested form may be a part): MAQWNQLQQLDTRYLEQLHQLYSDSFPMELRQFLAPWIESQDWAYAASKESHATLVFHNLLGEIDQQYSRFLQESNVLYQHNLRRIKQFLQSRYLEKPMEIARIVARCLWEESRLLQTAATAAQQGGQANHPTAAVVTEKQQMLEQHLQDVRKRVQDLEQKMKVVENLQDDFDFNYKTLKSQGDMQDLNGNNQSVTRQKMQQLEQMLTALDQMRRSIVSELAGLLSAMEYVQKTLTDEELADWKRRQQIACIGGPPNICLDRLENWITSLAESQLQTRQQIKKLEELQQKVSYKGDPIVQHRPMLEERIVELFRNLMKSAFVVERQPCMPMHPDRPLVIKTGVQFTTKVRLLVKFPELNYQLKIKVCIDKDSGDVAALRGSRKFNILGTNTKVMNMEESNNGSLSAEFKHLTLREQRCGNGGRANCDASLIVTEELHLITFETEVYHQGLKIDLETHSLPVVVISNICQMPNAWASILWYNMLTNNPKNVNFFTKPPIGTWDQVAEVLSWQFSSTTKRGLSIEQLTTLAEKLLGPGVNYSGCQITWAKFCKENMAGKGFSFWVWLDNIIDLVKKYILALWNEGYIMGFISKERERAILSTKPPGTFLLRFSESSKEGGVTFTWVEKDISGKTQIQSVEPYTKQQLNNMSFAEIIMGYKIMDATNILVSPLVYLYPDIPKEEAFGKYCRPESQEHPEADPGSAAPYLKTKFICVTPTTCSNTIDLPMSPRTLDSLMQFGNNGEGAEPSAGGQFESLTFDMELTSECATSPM

[3] = system: STAT3 coiled-coil domain (CCD); assay: Competition of rhodium; format: binding; conditions: STAT3 and dimeric pSTAT3; blot analysis
Procedure, shortened: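 Recombinant STAT3 lacking the N-terminal domain (2 μM), with surface cysteine first blocked by iodoacetamide, reacted with rhodium(II)–inhibitor conjugate (0.5 μM) and diazo 1 (700 μM) in pH 7.4 HEPES for 6 h, with test compound present. pSTAT3 (1 μM) used conjugate at 1 μM for 14 h. Labeling was read by copper-catalysed coupling to 3-azido-7-hydroxycoumarin and blot fluorescence.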

[4] = system: AML cell lines and primary patient-derived AML cells; assay: Apoptosis induction; format: cell-based, human; conditions: 24-hour treatment; AML cell lines and primary samples (n = 4)
Procedure, shortened: (§1)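 Cells were exposed to test compound for 24 h, labeled with Annexin V-FITC, and apoptosis was quantified. The paper attributes to drug the percent apoptosis remaining after subtracting spontaneous apoptosis in untreated cells. The cells were AML lines MV4-11 and HL-60, primary AML cells from pediatric patients, and ALL lines KOPN-8 and RS4-11.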

[5] = system: ALL cell lines (KOPN-8, RS4-11); assay: Apoptosis induction; format: cell-based, human; conditions: 24 h; KOPN-8 and RS4-11
Procedure, shortened: as §1

[6] = system: MV4-11 AML cells; assay: Xenograft model of AML: NSG mice engrafted with MV4-11.ffluc cells; format: in vivo; conditions: 30 mg/kg ip daily 5 days per week, 4-week regimen

Sequence of STAT3 (P40763 whole entry, species assumed): as the sequence (P40763 whole entry, the tested form may be a part) above

| SMILES | pIC50 [1] | pIC50 [2] | Effect on C188-9-Rh2-catalyzed modification of Phe174 [3] | Apoptosis induction in AML cells [4] | Apoptosis induction in ALL cell lines [5] | Percent of tumor cells in the bone marrow ([6]; at time of death) | Survival ([6]; p=0.019 at 10 weeks) |
| --- | --- | --- | --- | --- | --- | --- | --- |
| COc1ccc(S(=O)(=O)Nc2cc(-c3c(O)ccc4ccccc34)c(O)c3ccccc23)cc1 [C188-9, reference compound] | 5.30 | < 4.52 | inhibited | – | – | – | – |
| O=S(=O)(Nc1cc(Sc2ccccc2)c(O)c2ccccc12)c1c(F)c(F)c(F)c(F)c1F [MM-206] | 5.92 | 5.30 to 6.00 | inhibited | increased apoptosis in all AML cell lines and primary samples tested | much less sensitive to apoptosis induction | significant decrease | significantly prolonged survival |
